Reference: ChEMBL document CHEMBL3627597, “Synthesis of Fluorine-Containing Phosphodiesterase 10A (PDE10A) Inhibitors and the In Vivo Evaluation of F-18 Labeled PDE10A PET Tracers in Rodent and Nonhuman Primate” (J Med Chem, 2015)

Experiments:
Bone [1] = experiment: Biodistribution in Sprague-Dawley rat bone at 1.48 to 2.22 MBq, iv measured at 30 mins by gamma counting analysis; type: ADME, organism-based, Bone element; details: in vivo, 0.5 h
Outline: (§1)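 Male Sprague-Dawley rats (250 - 400 g), tail-vein injection of 1.48 - 2.22 MBq radiotracer under 2.5% isoflurane in oxygen; n=4 per time point, euthanized at 5, 30 and 60 min p.i. Brain regions obtained by gross dissection; peripheral tissues collected. Samples weighed, gamma-counted against a diluted-injectate standard; %ID/g calculated.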

Brain [2] = experiment: Biodistribution in Sprague-Dawley rat brain at 1.48 to 2.22 MBq, iv measured at 30 mins by gamma counting analysis; type: ADME, organism-based; details: in vivo, 0.5 h; outline: as §1
Rattus norvegicus [3] = experiment: Biodistribution in Sprague-Dawley rat fat tissue at 1.48 to 2.22 MBq, iv measured at 60 mins by gamma counting analysis; type: ADME, organism-based, Adipose tissue; details: in vivo, 1 h; outline: as §1
Liver [4] = experiment: Biodistribution in Sprague-Dawley rat liver at 1.48 to 2.22 MBq, iv measured at 60 mins by gamma counting analysis; type: ADME, organism-based; details: in vivo, 1 h; outline: as §1
Kidney [5] = experiment: Biodistribution in Sprague-Dawley rat kidney at 1.48 to 2.22 MBq, iv measured at 5 mins by gamma counting analysis; type: ADME, organism-based; details: in vivo; outline: as §1
Blood [6] = experiment: Biodistribution in Sprague-Dawley rat blood at 1.48 to 2.22 MBq, iv measured at 60 mins by gamma counting analysis; type: ADME, organism-based; details: in vivo, 1 h; outline: as §1
Bone [7] = experiment: Biodistribution in Sprague-Dawley rat bone at 1.48 to 2.22 MBq, iv measured at 5 mins by gamma counting analysis; type: ADME, organism-based, Bone element; details: in vivo; outline: as §1
Rattus norvegicus [8] = experiment: Biodistribution in Sprague-Dawley rat fat tissue at 1.48 to 2.22 MBq, iv measured at 30 mins by gamma counting analysis; type: ADME, organism-based, Adipose tissue; details: in vivo, 0.5 h; outline: as §1
Brain [9] = experiment: Biodistribution in Sprague-Dawley rat brain at 1.48 to 2.22 MBq, iv measured at 60 mins by gamma counting analysis; type: ADME, organism-based; details: in vivo, 1 h; outline: as §1
Muscle tissue [10] = experiment: Biodistribution in Sprague-Dawley rat muscle at 1.48 to 2.22 MBq, iv measured at 60 mins by gamma counting analysis; type: ADME, organism-based; details: in vivo, 1 h; outline: as §1
Brain [11] = experiment: Biodistribution in Sprague-Dawley rat brain at 1.48 to 2.22 MBq, iv measured at 5 mins by gamma counting analysis; type: ADME, organism-based; details: in vivo; outline: as §1
Blood [12] = experiment: Biodistribution in Sprague-Dawley rat blood at 1.48 to 2.22 MBq, iv measured at 30 mins by gamma counting analysis; type: ADME, organism-based; details: in vivo, 0.5 h; outline: as §1
Rattus norvegicus [13] = experiment: Biodistribution in Sprague-Dawley rat fat tissue at 1.48 to 2.22 MBq, iv measured at 5 mins by gamma counting analysis; type: ADME, organism-based, Adipose tissue; details: in vivo; outline: as §1
Blood [14] = experiment: Biodistribution in Sprague-Dawley rat blood at 1.48 to 2.22 MBq, iv measured at 5 mins by gamma counting analysis; type: ADME, organism-based; details: in vivo; outline: as §1
Striatum = experiment: Biodistribution in Sprague-Dawley rat striatum at 1.48 to 2.22 MBq, iv measured at 30 mins by gamma counting analysis; type: ADME, organism-based; details: in vivo, 0.5 h; outline: as §1
Muscle tissue [15] = experiment: Biodistribution in Sprague-Dawley rat muscle at 1.48 to 2.22 MBq, iv measured at 5 mins by gamma counting analysis; type: ADME, organism-based; details: in vivo; outline: as §1
Liver [16] = experiment: Biodistribution in Sprague-Dawley rat liver at 1.48 to 2.22 MBq, iv measured at 5 mins by gamma counting analysis; type: ADME, organism-based; details: in vivo; outline: as §1
Liver [17] = experiment: Biodistribution in Sprague-Dawley rat liver at 1.48 to 2.22 MBq, iv measured at 30 mins by gamma counting analysis; type: ADME, organism-based; details: in vivo, 0.5 h; outline: as §1
Kidney [18] = experiment: Biodistribution in Sprague-Dawley rat kidney at 1.48 to 2.22 MBq, iv measured at 60 mins by gamma counting analysis; type: ADME, organism-based; details: in vivo, 1 h; outline: as §1
Kidney [19] = experiment: Biodistribution in Sprague-Dawley rat kidney at 1.48 to 2.22 MBq, iv measured at 30 mins by gamma counting analysis; type: ADME, organism-based; details: in vivo, 0.5 h; outline: as §1
Bone [20] = experiment: Biodistribution in Sprague-Dawley rat bone at 1.48 to 2.22 MBq, iv measured at 60 mins by gamma counting analysis; type: ADME, organism-based, Bone element; details: in vivo, 1 h; outline: as §1
Muscle tissue [21] = experiment: Biodistribution in Sprague-Dawley rat muscle at 1.48 to 2.22 MBq, iv measured at 30 mins by gamma counting analysis; type: ADME, organism-based; details: in vivo, 0.5 h; outline: as §1
[22] = Ratio of drug level in striatum to cerebellum in Sprague-Dawley rat at 1.48 to 2.22 MBq, iv measured at 5 to 30 mins by gamma counting analysis; type: ADME, organism-based; details: in vivo
Outline: (§2)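 Striatum, cerebellum and cortex obtained by gross dissection from Sprague-Dawley rats (250 - 400 g, n=4 per time point) after tail-vein injection of 1.48 - 2.22 MBq under isoflurane anesthesia. Tissues weighed and gamma-counted with an injectate standard to give %ID/g; ratios taken from striatal versus non-target uptake.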

Nucleic Acid = experiment: Ratio of drug level in striatum to cortex in Sprague-Dawley rat at 1.48 to 2.22 MBq, iv measured at 5 to 30 mins by gamma counting analysis; type: ADME, organism-based; details: in vivo; outline: as §2
[23] = target: cAMP and cAMP-inhibited cGMP 3',5'-cyclic phosphodiesterase 10A (Homo sapiens, UniProt Q9Y233); experiment: Inhibition of recombinant human PDE10A assessed as reduction of [3H]-cAMP hydrolysis preincubated for 5 mins followed by [3H]-cAMP addition measured after 20 mins by scintillation proximity assay
Outline: (§3)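 Recombinant human PDE with [3H]cAMP scintillation proximity assay. Enzyme used at a level within the linear range. Inhibitor (DMSO serial dilutions) plus enzyme held 5 min on ice, then [3H]cAMP added at 1/3 Km (1.48 kBq/mL), 20 min on ice (~30% turnover). Stopped with yttrium silicate SPA beads; settled 1.5 h at rt and counted. IC50 from one-site nonlinear fit, at least two independent runs, ± SD.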

[24] = target: 3',5'-cyclic-AMP phosphodiesterase 4A (Homo sapiens, UniProt P27815); experiment: Inhibition of recombinant human PDE4A assessed as reduction of [3H]-cAMP hydrolysis preincubated for 5 mins followed by [3H]-cAMP addition measured after 20 mins by scintillation proximity assay; outline: as §3
Homo sapiens [25] = species on record: Homo sapiens; experiment: Selectivity ratio of IC50 for recombinant human PDE4A to IC50 for recombinant human PDE10A
[26] = target: cGMP-inhibited 3',5'-cyclic phosphodiesterase 3B (Homo sapiens, UniProt Q13370); experiment: Inhibition of recombinant human PDE3B assessed as reduction of [3H]-cAMP hydrolysis preincubated for 5 mins followed by [3H]-cAMP addition measured after 20 mins by scintillation proximity assay; outline: as §3
[27] = target: cGMP-inhibited 3',5'-cyclic phosphodiesterase 3A (Homo sapiens, UniProt Q14432); experiment: Inhibition of recombinant human PDE3A assessed as reduction of [3H]-cAMP hydrolysis preincubated for 5 mins followed by [3H]-cAMP addition measured after 20 mins by scintillation proximity assay; outline: as §3
Homo sapiens [28] = species on record: Homo sapiens; experiment: Selectivity ratio of IC50 for recombinant human PDE4B to IC50 for recombinant human PDE10A
[29] = target: 3',5'-cyclic-AMP phosphodiesterase 4B (Homo sapiens, UniProt Q07343); experiment: Inhibition of recombinant human PDE4B assessed as reduction of [3H]-cAMP hydrolysis preincubated for 5 mins followed by [3H]-cAMP addition measured after 20 mins by scintillation proximity assay; outline: as §3
Homo sapiens [30] = species on record: Homo sapiens; experiment: Selectivity ratio of IC50 for recombinant human PDE3B to IC50 for recombinant human PDE10A
Homo sapiens [31] = species on record: Homo sapiens; experiment: Selectivity ratio of IC50 for recombinant human PDE3A to IC50 for recombinant human PDE10A

Sequence of cGMP-inhibited 3',5'-cyclic phosphodiesterase 3B (Q13370 whole entry): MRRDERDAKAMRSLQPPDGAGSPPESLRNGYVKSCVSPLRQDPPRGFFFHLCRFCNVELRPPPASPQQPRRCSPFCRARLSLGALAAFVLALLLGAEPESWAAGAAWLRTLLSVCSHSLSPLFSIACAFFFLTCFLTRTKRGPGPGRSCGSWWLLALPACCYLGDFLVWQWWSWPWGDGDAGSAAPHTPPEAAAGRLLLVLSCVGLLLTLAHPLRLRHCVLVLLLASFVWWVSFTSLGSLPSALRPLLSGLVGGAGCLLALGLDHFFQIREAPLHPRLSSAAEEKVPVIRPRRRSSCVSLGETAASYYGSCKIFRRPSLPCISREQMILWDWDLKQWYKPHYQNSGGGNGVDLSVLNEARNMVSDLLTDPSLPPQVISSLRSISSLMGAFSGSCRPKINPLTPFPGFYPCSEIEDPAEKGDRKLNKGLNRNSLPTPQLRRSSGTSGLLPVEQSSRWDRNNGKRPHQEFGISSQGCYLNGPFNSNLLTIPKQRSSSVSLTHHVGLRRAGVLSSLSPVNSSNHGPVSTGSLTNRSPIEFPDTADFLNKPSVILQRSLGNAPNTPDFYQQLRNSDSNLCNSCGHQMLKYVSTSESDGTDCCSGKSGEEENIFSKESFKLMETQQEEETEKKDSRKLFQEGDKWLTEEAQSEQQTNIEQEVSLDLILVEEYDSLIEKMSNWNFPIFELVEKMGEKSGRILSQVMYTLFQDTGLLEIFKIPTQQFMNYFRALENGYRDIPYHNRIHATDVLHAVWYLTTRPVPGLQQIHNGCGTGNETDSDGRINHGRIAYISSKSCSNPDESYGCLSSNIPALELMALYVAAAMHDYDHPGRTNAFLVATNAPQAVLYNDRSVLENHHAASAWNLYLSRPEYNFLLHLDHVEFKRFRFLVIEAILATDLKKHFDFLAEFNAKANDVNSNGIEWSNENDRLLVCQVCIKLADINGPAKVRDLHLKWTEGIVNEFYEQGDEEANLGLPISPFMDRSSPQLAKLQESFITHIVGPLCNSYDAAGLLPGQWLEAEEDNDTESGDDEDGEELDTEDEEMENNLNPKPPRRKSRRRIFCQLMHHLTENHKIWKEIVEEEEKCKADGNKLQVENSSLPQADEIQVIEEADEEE
Sequence of 3',5'-cyclic-AMP phosphodiesterase 4A (P27815 whole entry): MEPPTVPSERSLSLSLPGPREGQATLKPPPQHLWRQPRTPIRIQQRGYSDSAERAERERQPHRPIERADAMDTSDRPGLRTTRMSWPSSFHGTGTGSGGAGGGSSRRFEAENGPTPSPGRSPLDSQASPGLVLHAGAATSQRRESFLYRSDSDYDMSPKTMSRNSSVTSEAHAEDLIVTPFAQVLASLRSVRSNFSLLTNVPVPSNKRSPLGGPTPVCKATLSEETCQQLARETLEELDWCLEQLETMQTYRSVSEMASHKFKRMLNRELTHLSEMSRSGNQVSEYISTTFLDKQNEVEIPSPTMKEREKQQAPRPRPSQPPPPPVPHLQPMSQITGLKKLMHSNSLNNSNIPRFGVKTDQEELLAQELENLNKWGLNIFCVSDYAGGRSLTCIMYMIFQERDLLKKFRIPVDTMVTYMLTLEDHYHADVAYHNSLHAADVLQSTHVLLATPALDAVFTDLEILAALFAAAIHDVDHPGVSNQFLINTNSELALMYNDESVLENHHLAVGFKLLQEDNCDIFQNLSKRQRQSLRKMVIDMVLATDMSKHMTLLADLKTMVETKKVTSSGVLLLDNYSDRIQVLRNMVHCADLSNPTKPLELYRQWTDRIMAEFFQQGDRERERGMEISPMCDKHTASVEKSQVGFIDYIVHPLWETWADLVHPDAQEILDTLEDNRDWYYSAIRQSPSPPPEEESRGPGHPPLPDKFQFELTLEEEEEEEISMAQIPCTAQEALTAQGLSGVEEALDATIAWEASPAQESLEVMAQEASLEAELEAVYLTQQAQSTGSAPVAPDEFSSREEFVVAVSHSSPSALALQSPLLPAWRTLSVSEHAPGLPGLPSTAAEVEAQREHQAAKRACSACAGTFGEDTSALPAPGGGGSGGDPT
Sequence of 3',5'-cyclic-AMP phosphodiesterase 4B (Q07343 whole entry): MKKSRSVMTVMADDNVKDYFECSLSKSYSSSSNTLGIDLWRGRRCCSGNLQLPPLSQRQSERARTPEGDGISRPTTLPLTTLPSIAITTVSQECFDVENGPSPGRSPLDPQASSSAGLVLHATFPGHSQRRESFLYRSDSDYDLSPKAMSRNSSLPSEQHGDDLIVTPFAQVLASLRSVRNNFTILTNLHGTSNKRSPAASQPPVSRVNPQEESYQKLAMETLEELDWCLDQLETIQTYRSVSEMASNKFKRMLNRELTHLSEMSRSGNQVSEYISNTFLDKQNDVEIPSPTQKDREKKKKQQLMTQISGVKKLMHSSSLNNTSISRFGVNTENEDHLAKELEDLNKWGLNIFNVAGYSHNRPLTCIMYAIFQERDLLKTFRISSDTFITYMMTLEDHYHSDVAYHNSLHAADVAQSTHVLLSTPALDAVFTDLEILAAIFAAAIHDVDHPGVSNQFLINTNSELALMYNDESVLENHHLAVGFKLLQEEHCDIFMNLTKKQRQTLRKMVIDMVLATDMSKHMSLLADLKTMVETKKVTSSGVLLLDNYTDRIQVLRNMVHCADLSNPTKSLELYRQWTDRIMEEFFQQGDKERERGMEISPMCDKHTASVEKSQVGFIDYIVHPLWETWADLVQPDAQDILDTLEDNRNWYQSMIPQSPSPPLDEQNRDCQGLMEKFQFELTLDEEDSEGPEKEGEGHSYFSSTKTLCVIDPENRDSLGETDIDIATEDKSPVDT
Sequence of cAMP and cAMP-inhibited cGMP 3',5'-cyclic phosphodiesterase 10A (Q9Y233 whole entry): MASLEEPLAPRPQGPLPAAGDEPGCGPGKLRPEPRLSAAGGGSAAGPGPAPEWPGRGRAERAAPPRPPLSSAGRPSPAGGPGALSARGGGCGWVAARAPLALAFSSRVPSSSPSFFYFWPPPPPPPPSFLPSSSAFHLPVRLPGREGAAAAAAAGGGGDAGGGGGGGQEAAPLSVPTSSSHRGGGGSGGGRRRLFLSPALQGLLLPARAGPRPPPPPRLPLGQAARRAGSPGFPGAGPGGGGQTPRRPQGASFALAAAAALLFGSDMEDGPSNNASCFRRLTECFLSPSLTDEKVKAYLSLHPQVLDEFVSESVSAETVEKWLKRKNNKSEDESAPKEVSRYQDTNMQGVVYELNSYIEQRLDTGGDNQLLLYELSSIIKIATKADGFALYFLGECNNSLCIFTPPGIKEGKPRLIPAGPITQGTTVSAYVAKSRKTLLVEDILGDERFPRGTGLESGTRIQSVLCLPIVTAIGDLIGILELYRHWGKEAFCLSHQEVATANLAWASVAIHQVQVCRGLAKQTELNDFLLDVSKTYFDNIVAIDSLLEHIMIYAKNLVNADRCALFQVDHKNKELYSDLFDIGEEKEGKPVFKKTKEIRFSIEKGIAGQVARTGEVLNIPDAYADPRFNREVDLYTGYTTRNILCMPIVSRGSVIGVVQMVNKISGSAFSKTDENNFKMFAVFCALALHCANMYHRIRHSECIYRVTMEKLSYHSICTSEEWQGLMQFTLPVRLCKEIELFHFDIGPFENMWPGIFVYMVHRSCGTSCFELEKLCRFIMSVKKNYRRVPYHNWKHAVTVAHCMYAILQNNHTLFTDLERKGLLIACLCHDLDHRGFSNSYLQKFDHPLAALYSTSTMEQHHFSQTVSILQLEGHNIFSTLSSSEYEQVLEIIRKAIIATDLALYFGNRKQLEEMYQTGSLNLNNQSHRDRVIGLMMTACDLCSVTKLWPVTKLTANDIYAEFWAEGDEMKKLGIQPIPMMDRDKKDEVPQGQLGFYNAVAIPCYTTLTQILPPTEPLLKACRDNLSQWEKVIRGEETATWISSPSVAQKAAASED
Sequence of cGMP-inhibited 3',5'-cyclic phosphodiesterase 3A (Q14432 whole entry): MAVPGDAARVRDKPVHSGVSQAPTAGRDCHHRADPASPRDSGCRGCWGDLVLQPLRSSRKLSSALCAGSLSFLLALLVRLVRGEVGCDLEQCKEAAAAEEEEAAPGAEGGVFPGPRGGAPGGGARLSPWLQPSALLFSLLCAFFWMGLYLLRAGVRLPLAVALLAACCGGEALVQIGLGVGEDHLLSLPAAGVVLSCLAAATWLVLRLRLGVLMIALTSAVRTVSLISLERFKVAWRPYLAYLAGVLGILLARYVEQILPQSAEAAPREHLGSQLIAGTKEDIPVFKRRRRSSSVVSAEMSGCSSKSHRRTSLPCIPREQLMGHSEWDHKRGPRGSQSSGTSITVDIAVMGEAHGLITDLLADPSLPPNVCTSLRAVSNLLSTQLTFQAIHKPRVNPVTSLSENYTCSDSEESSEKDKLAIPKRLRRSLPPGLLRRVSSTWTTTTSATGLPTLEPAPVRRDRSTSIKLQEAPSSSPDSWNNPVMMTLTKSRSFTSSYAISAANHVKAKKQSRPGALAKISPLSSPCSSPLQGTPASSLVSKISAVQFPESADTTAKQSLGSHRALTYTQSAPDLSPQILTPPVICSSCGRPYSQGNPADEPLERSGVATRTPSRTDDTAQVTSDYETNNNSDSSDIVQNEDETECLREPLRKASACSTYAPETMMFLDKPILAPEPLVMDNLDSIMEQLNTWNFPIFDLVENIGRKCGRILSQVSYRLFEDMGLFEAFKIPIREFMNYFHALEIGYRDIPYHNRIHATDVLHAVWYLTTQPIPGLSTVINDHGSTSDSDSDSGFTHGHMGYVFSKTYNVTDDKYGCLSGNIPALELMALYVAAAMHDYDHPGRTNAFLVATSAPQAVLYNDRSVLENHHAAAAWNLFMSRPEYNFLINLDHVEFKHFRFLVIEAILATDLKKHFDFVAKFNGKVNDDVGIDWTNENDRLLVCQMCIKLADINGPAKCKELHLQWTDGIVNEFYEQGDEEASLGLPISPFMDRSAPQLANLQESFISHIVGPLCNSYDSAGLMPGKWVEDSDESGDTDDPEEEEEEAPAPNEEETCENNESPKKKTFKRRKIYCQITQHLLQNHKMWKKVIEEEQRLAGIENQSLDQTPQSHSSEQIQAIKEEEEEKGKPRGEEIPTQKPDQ

SMILES	Drug uptake (Bone [1]) [% ID/g]	Drug uptake (Brain [2]) [% ID/g]	Drug uptake (Rattus norvegicus [3]) [% ID/g]	Drug uptake (Liver [4]) [% ID/g]	Drug uptake (Kidney [5]) [% ID/g]	Drug uptake (Blood [6]) [% ID/g]	Drug uptake (Bone [7]) [% ID/g]	Drug uptake (Rattus norvegicus [8]) [% ID/g]	Drug uptake (Brain [9]) [% ID/g]	Drug uptake (Muscle tissue [10]) [% ID/g]	Drug uptake (Brain [11]) [% ID/g]	Drug uptake (Blood [12]) [% ID/g]	Drug uptake (Rattus norvegicus [13]) [% ID/g]	Drug uptake (Blood [14]) [% ID/g]	Drug uptake (Striatum)	Drug uptake (Muscle tissue [15]) [% ID/g]	Drug uptake (Liver [16]) [% ID/g]	Drug uptake (Liver [17]) [% ID/g]	Drug uptake (Kidney [18]) [% ID/g]	Drug uptake (Kidney [19]) [% ID/g]	further results
Cn1cc(-c2ccncc2)c(-c2ccc(OCc3cc(OCCOCCOCC[18F])c4ccccc4n3)cc2)n1	0.441	0.509	0.123	0.527	5.969	0.646	0.487	0.254	0.421	0.379	0.353	0.771	0.225	0.699	Active	0.419	4.74	1.53	1.037	1.793	Drug uptake (Bone [20]): 0.49 % ID/g; Drug uptake (Muscle tissue [21]): 0.488 % ID/g
Cn1cc(-c2ccncc2)c(-c2ccc(OCc3cc([18F])c4ccccc4n3)cc2)n1	4.035	0.191	0.477	1.6	1.887	0.15	0.522	0.576	0.125	0.092	0.41	0.376	0.404	0.353	Active	0.339	6.87	3	0.533	1.034	Ratio [22]: > 2; Ratio (Nucleic Acid): > 2; Drug uptake (Bone [20]): 6.3 % ID/g; Drug uptake (Muscle tissue [21]): 0.236 % ID/g
Cn1cc(-c2ccncc2)c(-c2ccc(OCc3cc(C[18F])c4ccccc4n3)cc2)n1	4.055	0.094	0.222	3.1	1.799	0.201	0.421	0.352	0.069	0.107	0.128	0.416	0.343	0.471	Active	0.227	10.16	4.01	0.573	1.351	Ratio [22]: > 2; Ratio (Nucleic Acid): > 2; Drug uptake (Bone [20]): 5.62 % ID/g; Drug uptake (Muscle tissue [21]): 0.174 % ID/g
Cn1cc(-c2ccncc2)c(-c2ccc(OCc3cc(COCC[18F])c4ccccc4n3)cc2)n1	0.17	0.353	0.066	0.554	0.981	0.401	0.133	0.139	0.343	0.228	0.213	0.424	0.139	0.44	Active	0.155	3.99	0.987	0.485	0.632	Drug uptake (Bone [20]): 0.337 % ID/g; Drug uptake (Muscle tissue [21]): 0.265 % ID/g
Cn1ncc(-c2ccncc2)c1-c1ccc(OCc2cc(-n3cc(CCF)nn3)c3ccccc3n2)cc1	–	–	–	–	–	–	–	–	–	–	–	–	–	–	–	–	–	–	–	–	IC50 [23]: 0.00498 µM; IC50 [24]: 1.86 µM; Ratio IC50 (Homo sapiens [25]): > 210; IC50 [26]: 16.2 µM; IC50 [27]: 0.81 µM; Ratio IC50 (Homo sapiens [28]): > 210; IC50 [29]: 0.9 µM; Ratio IC50 (Homo sapiens [30]): > 210; Ratio IC50 (Homo sapiens [31]): > 210
